Consider 13 compounds from ChEMBL document CHEMBL1151763, “Identification of diarylsulfone sulfonamides as secreted frizzled related protein-1 (sFRP-1) inhibitors” (J Med Chem, 2008).

Molecules are shown by their SMILES. Values after ≈ are worked out from the molar mass of the structure shown. Active and inactive are the calls of the source. No cut-off for these calls is given here.

The target of data set [1] is T1, Secreted frizzled-related protein 1 (Homo sapiens) (UniProt Q8N474).
T1 sequence (whole entry): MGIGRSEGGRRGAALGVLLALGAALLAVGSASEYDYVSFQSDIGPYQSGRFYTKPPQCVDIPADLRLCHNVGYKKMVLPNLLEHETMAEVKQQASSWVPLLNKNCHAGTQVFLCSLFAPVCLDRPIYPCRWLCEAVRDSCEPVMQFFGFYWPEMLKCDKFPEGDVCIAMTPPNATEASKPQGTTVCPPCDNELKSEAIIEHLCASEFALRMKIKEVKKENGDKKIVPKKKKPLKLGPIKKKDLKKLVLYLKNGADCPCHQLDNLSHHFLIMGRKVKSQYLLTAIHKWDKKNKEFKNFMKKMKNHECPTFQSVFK
Briefly: Inhibition of human sFRP1 expressed in human U2OS assessed as fold induction in luciferase activity at 15 uM by TCF-luciferase reporter gene assay relative to control. The method, boiled down: (§1)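 U2OS human osteosarcoma cells transfected with human sFRP-1, Wnt-3 and a TCF-luciferase reporter (canonical Wnt read-out). Inhibitor tested at 15 µM or 30 µM. Luciferase signal without inhibitor set at 1; fold induction measured in quadruplicate.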

For data set [2], the target named is T2, Secreted frizzled-related protein 1 (Homo sapiens, UniProt Q8N474).
T2 sequence (Q8N474 whole entry): T1 sequence (whole entry)
The data set is described as follows: Inhibition of human sFRP1 expressed in human U2OS assessed as luciferase activity by TCF-luciferase reporter gene assay. The method in brief:
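Cell-based functional assay in U2OS human osteosarcoma cells transfected with human sFRP-1, Wnt-3 and a TCF-luciferase reporter gene measuring canonical Wnt pathway activation; EC50 derived from luciferase signal.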

Data set [3] in a line: Aqueous solubility at pH 7.4. In kind it is physicochemical. The settings on record: buffer.
A short description of data set [4]: Metabolic stability in rat microsomes assessed as half life. In kind it is ADME, Microsome.
Data set [5] is described as follows: Metabolic stability in human microsomes assessed as half life. In kind it is ADME, Microsome.
For a further data set, the target named is CYP3A4 (Homo sapiens, UniProt P08684). The data set is described as follows: Inhibition of CYP3A4 at 3 uM. In kind it is ADME.
CYP3A4, sequence (P08684 whole entry): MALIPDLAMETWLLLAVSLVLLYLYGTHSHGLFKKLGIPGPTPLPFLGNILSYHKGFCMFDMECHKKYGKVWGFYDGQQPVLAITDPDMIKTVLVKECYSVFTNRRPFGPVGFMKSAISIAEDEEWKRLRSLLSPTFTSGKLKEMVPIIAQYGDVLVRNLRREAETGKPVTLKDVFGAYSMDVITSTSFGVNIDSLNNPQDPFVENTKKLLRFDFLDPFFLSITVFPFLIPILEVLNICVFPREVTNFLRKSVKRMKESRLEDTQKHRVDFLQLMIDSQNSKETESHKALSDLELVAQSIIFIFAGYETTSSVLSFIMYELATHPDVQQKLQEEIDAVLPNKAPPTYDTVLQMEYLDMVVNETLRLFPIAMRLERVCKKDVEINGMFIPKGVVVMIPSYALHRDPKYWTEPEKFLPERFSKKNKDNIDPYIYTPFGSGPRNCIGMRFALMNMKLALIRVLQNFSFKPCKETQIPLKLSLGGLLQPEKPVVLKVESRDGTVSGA
Another data set addresses CYP2D6 (Homo sapiens, UniProt P10635). Briefly: Inhibition of CYP2D6 at 3 uM. In kind it is ADME.
Another data set deals with CYP2C9 (Homo sapiens, UniProt P11712). Briefly: Inhibition of CYP2C9 at 3 uM. In kind it is ADME.
CYP2C9, sequence (P11712 whole entry): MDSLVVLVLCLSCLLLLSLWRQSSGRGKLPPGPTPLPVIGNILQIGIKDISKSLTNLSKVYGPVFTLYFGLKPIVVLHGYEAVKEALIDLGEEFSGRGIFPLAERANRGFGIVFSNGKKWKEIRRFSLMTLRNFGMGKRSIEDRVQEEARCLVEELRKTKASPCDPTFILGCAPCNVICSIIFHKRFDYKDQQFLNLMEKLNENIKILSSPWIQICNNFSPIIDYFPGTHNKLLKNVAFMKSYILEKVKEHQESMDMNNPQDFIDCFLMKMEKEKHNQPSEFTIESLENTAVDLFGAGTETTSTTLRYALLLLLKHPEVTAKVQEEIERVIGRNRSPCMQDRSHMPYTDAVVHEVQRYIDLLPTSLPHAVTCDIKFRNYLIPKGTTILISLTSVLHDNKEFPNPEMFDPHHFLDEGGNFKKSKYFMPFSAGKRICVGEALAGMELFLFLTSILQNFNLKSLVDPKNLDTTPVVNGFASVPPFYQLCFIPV
Data set [6] addresses T1, Secreted frizzled-related protein 1 (Homo sapiens). Briefly: Inhibition of human sFRP1 expressed in human U2OS assessed as fold induction in luciferase activity at 30 uM by TCF-luciferase reporter gene assay relative to control. The method, boiled down:
as §1

Data set [7] is described as follows: Increase in bone formation in mouse calvaria assessed as increase in bone area at 5 uM after 7 days relative to control. In kind it is functional.
The species named for a further data set is Mus musculus. The data set is described as follows: Increase in bone formation in mouse calvaria assessed as number of osteoblast on bone surface at 5 uM after 7 days relative to control. In kind it is functional.
Data set [8] addresses T2, Secreted frizzled-related protein 1. Briefly: Binding affinity to human sFRP1 by fluorescence spectroscopy. The method in brief:
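Binding constant (K_D) taken from changes in intrinsic tryptophan fluorescence of sFRP-1 on inhibitor binding; excitation 295 nm, emission 340 nm. Stoichiometry of binding also determined.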

CYP2D6, sequence (P10635 whole entry): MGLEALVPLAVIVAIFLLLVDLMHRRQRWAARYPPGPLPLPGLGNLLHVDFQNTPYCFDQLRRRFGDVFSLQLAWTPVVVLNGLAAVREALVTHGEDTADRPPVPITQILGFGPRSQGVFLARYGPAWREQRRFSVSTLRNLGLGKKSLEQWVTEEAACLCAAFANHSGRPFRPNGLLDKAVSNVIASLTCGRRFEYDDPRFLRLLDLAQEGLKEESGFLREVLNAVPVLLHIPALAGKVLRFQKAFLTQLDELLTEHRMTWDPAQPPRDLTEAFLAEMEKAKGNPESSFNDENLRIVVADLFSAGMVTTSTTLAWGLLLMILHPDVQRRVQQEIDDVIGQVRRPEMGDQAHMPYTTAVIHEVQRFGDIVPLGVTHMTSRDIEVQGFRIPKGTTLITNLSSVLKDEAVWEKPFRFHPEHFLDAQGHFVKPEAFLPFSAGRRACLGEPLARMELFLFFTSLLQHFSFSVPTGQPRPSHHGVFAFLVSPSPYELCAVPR

In the case of `CCc1ccc(S(=O)(=O)c2ccccc2)cc1S(=O)(=O)NCCCN(C)C`, the fold change (FC) in [1] came to 3.3. For the same compound, the EC50 in data set [2] stood at 1.27 µM. The compound also had a solubility in data set [3] of 26 µg/mL (≈ 63.3 µM). The half-life in data set [4] is 12 min; in [5] it was 26.7 min. Further, the inhibition at 3 µM on CYP3A4 came out at 43%; against CYP2D6, 9%; against CYP2C9, 14%.

On to `Cc1ccc(S(=O)(=O)c2ccccc2)cc1S(=O)(=O)N(C)CCc1ccccc1`, for which the fold change (FC) in data set [1] is below 1.

With `Cc1ccc(S(=O)(=O)c2ccccc2)cc1S(=O)(=O)NCCCc1ccccc1`, the fold change (FC) in [1] was 1.3.

For the compound `Cc1ccc(S(=O)(=O)c2ccc(C)c(S(=O)(=O)NCCc3ccccc3)c2)cc1`, the fold change (FC) in data set [1] amounted to 2.2.

With `O=S(=O)(NCCc1ccccc1)c1cccc(S(=O)(=O)c2ccccc2)c1`, in data set [1], the fold change (FC) was below 1.

Turning to `Cc1ccc(S(=O)(=O)c2ccccc2)cc1S(=O)(=O)NCc1ccccc1`, the fold change (FC) in data set [6] is below 1.

With `CCc1ccc(S(=O)(=O)c2ccccc2)cc1S(=O)(=O)NCCCN1CCCC1`, in data set [1], the fold change (FC) is 4.2. The EC50 in [2] amounted to 9 µM. In addition, in data set [3], the solubility was above 100 µg/mL. In data set [4], the half-life was 16 min. For the same compound, the inhibition at 3 µM against CYP3A4 was found to be 78%; on CYP2D6 it was 25%; against CYP2C9, 25%.

For the compound `CCc1ccc(S(=O)(=O)c2ccccc2)cc1S(=O)(=O)NCCc1ccc(OC)c(OC)c1`, in data set [1], the fold change (FC) was found to be 3. Moreover, in [2], the EC50 amounted to 6.97 µM. The solubility in data set [3] worked out at 1 µg/mL (≈ 2.04 µM). The half-life in data set [4] was 1 min. Moreover, the figures for the inhibition at 3 µM at CYP3A4, against CYP2D6 and at CYP2C9 were 96%, 11% and 84%, respectively. For the same compound, the Activity in data set [7] amounted to 50%. Moreover, the outcome in the data set filed under Mus musculus was Active.

`Cc1ccc(S(=O)(=O)c2ccc(Cl)cc2)cc1S(=O)(=O)Nc1ccccc1`: the fold change (FC) in data set [6] was found to be 1.

Regarding `Cc1ccc(S(=O)(=O)c2ccccc2)cc1S(=O)(=O)NCCc1ccccc1`, the fold change (FC) in [1] was 2.5. Further, the EC50 in [2] amounted to 3.88 µM. This compound also gave a solubility in data set [3] of 1 µg/mL (≈ 2.41 µM). Moreover, the half-life in [4] is 5 min. Further, the inhibition at 3 µM against CYP3A4 stood at 70%; on CYP2D6, 12%; on CYP2C9 it was 41%. This compound also displayed a Kd in [8] of 0.35 µM.

On to `COc1ccc(S(=O)(=O)c2ccccc2)cc1S(=O)(=O)NCCc1ccccc1`, for which the fold change (FC) in data set [1] turned out to be 1.5.

Turning to `Cc1ccc(S(=O)(=O)c2ccc(F)cc2)cc1S(=O)(=O)NCCc1ccccc1`, the fold change (FC) in data set [1] amounted to 2.7.

Turning to `CCc1ccc(S(=O)(=O)c2ccccc2)cc1S(=O)(=O)NCCc1ccccc1`, the fold change (FC) in data set [1] was found to be 3.3.
